The list is not random: actives were taken first. Their share in the collection is about 5.7%.
CSC inhib = blocks cancer stem cells | inhibition, % at 7.5 µM | 300,000 tested, 1.1% active | AID 2717 | cancer stem cell-like cells viability, luminescence; in the data active means inhibition above about 75%; inconclusive means no clear call, values can overlap the other calls; tested in HMLE shEcad cells
T cruzi inh = T. cruzi replication inhibition | 300,000 tested, 1.4% active | inhibition, % (no concentration beside the values) | T. cruzi beta-gal in NIH3T3, luminescence, 90 h;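 active means mean inhibition across valid replicates above about 55%, limit read from the data; inconclusive means mean below that limit but half or more replicates reach it; inactive means mean below it, under half of replicates reach it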;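 further: signal also drops with host cell toxicity which is not excluded here; higher percent means less beta-gal luminescence so fewer parasites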
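System: Mouse NIH/3T3 fibroblasts infected with β-gal-expressing T. cruzi Tulahuen C4 | Quantity: NIH/3T3 cells, 5,000 per well | Reagent: 5000 reporter trypomastigotes per well | Dosing: Compound pinned at 50 nL/well, DMSO | Schedule: 3 h host attachment, then at least 90 h co-culture | Detection: GalScreen luminescence, 60 min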
Beta cell apopt = blocks beta cell apoptosis; INS-1E cytokine-induced death, ATP luminescence, 48 h; percent of positive-control rescue, neutral wells zero; protection from apoptosis, % (test concentration not listed); AID 435005; 300,000 tested, 0.8% active;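 active means Every replicate reaches about 75%, or at least half do and their mean reaches it too, limit read from the data; inconclusive means At least half of replicates reach the limit but their mean does not; inactive means Under half of replicates reach the limit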;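 further: higher means more ATP so stronger rescue from cytokine killing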
SKKanGAS inh = SKKanGAS growth inhibition; AID 1662; S. pyogenes SKKanGAS, kanamycin growth, BacTiter-Glo, 6 h; inhibition, % at 7.5 µM; 300,000 tested, 1.3% active;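 active means mean replicate score, as percent of positive control median, at least 50; inconclusive means mean below 50 but one replicate at or above 50; inactive means mean and every replicate below 50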;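 further: strain carries kanamycin resistance gene driven by streptokinase promoter and grows in 40 µg/ml kanamycin; loss of luminescence reflects streptokinase promoter inhibition or plain growth inhibition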
Mdm2-MdmX inh = human Mdm2/MdmX binding inhibition | O15151+Q00987 | SaOS-2 split-luciferase Mdm2/MdmX complementation, luminescence | inhibition, % at 8 µM | 330,000 tested, 3% active | AID 485346;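 active means inhibition of at least 50% at 8 µM in the primary screen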
Target sequence (O15151 whole entry, looked up): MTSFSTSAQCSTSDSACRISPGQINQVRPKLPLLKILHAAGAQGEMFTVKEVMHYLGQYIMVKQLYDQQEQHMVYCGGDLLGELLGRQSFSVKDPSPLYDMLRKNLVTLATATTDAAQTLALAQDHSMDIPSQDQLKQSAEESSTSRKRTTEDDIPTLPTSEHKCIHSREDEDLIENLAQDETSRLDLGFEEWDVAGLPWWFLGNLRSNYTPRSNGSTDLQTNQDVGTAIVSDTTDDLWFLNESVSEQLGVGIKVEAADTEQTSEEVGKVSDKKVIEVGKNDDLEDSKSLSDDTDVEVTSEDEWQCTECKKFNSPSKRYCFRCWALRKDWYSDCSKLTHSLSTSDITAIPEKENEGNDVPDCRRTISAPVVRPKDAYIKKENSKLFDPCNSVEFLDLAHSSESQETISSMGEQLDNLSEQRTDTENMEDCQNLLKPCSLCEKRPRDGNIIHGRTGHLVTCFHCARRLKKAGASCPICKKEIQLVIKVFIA
Target sequence (Q00987 whole entry, looked up): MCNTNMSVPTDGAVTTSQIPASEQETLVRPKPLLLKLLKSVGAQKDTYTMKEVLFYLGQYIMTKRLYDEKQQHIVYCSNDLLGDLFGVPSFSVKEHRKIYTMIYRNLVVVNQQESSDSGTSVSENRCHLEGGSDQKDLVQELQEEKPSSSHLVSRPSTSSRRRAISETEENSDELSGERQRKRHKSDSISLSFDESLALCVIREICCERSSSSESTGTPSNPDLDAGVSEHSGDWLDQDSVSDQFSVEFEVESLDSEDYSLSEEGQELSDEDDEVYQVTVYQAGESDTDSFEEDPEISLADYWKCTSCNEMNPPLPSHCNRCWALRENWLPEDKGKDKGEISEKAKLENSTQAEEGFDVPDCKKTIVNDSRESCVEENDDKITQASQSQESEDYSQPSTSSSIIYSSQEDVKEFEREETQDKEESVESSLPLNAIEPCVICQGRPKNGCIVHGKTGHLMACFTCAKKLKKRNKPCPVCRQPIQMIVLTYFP
Calb FLC = affects C. albicans growth with fluconazole | C. albicans CaCi-2 (fluconazole-resistant clinical isolate) + fluconazole, Alamar Blue growth, 48 h | growth inhibition, % (test concentration not listed) | 300,000 tested, 0.57% active;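 active means growth inhibition above about 58% in most replicates, limit read from the data, passing the limit was not always enough; inconclusive means exactly half the replicates above a set limit; inactive means most replicates below a set limit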;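 further: all wells also contain fluconazole at 8 µg/ml as a sub-toxic cotreatment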
Numbers stand for hits; 0 = inactive; ? = inconclusive; - = no result given.

SMILES	CSC inhib	T cruzi inh	Beta cell apopt	SKKanGAS inh	Mdm2-MdmX inh	Calb FLC
Oc1ccc(/C=N/Nc2ccnc3cc(Cl)ccc23)c(O)c1O	0	0	0	0	0	0
COc1ccc(S(=O)(=O)N2CC(C)N(C(=O)N(C)C)C2C(C)C)cc1 (configuration not stated)	0	0	-	0	0	0
CN1CCN(CC(O)c2ccccc2)CC1 (configuration not stated)	0	55	0	0	0	0
O=C1[C@H]2[C@@H](c3ccc(F)cc3)N3C(=O)N(c4cccc(F)c4)C(=O)[C@@]3(Cc3ccc(Cl)cc3)[C@H]2C(=O)N1C1CCCCC1	0	0	0	0	0	0
CC1CCN(Cc2nnnn2CCCC(=O)NCCN2CCOCC2)CC1	0	0	0	0	0	0
CSc1nn2c(C(F)(F)F)cc(C(F)(F)F)nc2c1C(=O)O	0	0	0	0	0	112
Cc1ccc(C[n+]2cccc(-c3ccccc3)c2)c(C)c1	0	72	97	0	0	0
CCc1ccc(N=C2NC(=O)/C(=C/c3ccc(OCC(=O)O)c(OC)c3)S2)cc1	-	0	-	0	0	0
O=C(CCC(=O)Nc1ccc(F)cc1)N/N=C/c1cc([N+](=O)[O-])ccc1O	0	0	0	0	0	0
COc1ccc(-n2sc3c(c2=S)-c2cc(OC)ccc2NC3(C)C)cc1	129	0	0	0	0	0
N#CCC(=O)NCCCc1ccccc1	0	0	0	0	0	0
O/N=C/c1cc(Cl)ccc1OCc1cccc2ccccc12	0	0	0	80	0	0
CCN(CC)S(=O)(=O)c1ccc(NC(=O)c2cc(C(=O)OC)cc([N+](=O)[O-])c2)cc1	0	?	0	0	0	0
O=C(Nc1ccc(-c2cn3c(n2)SCC3)cc1)c1ccco1	0	-	0	0	0	0
CCOc1ccc(C(=O)NC(=S)Nc2ccccc2N2CCOCC2)cc1Br	100.6	0	0	0	0	0
CCOC(=O)C1(CCOc2ccccc2)CCN(Cc2cccn2-c2cccnc2)CC1	0	60	0	0	0	0
Cc1cc(C(=O)COc2cccnc2[N+](=O)[O-])c(C)n1Cc1cccs1	0	0	0	0	0	0
Cc1ccc(CSCCNS(=O)(=O)c2ccc([N+](=O)[O-])cc2)cc1	0	68	0	0	0	0
Cc1ccccc1NS(=O)(=O)c1cc(OCC(N)=O)c(C)cc1Cl	0	0	0	0	0	118
OC1CCN(Cc2ccc(OCc3ccccc3)cc2)CC1	0	61	0	0	0	0
COc1ccc([C@H]2Oc3cc(O)cc(O)c3C(=O)C2[C@@H]2C(=O)c3c(O)cc(O)cc3O[C@@H]2c2ccc(OC)cc2)cc1 (some centres not stated)	142	0	0	100	0	0
CC(=O)c1ccc(N2CCN(CC(=O)Nc3ccccc3C(=O)NC3CC3)CC2)c(F)c1	-	-	0	-	0	-
O=C(Cc1ccccc1)N/N=C/c1ccc(S(=O)(=O)O)o1	-	0	-	0	0	0
O=C(O)c1ccc(Nc2nc3ccccc3nc2NS(=O)(=O)c2ccc(F)cc2)cc1	0	0	0	0	0	0
O=C(CCNS(=O)(=O)c1ccc(Cl)cc1)N1CCOCC1	0	0	0	0	0	0
SMILES	CSC inhib	T cruzi inh	Beta cell apopt	SKKanGAS inh	Mdm2-MdmX inh	Calb FLC
Cc1cccc(CN2CCN(Cc3cccc(-n4cccn4)c3)CC2CCO)n1 (configuration not stated)	0	0	0	0	0	0
CN1CCC(OC(=O)c2ccc(Br)cc2)CC1	0	62	0	0	0	0
C=C(C)[C@@H]1CCC2(C(=O)O)CC[C@]3(C)[C@H](CC[C@@H]4[C@@]5(C)CCC(=O)C(C)(C)[C@@H]5CC[C@]43C)[C@@H]12 (some centres not stated)	0	0	0	104	0	0
CC(=O)Nc1ccc(C2=NNC(=Nc3cccc(S(=O)(=O)N(C)C)c3)SC2)cc1	0	0	96	0	0	0
O=C(CCNC(=O)c1ccc(Cl)cc1)Nc1cccc(S(=O)(=O)N2CCCCCC2)c1	0	0	0	0	0	-
Cc1ccc2c(c1)cc(CN(Cc1cccnc1)C(=O)c1ccccc1)c1nnnn12	0	0	0	0	0	0
Cc1ccccc1C(=O)NNC(=O)C1CCN(C(=O)Nc2ccccc2)CC1	0	0	0	0	0	0
COc1ccc(/C=N/OCC(=O)NC(c2ccccc2)c2ccccc2)cc1OC	0	56.6	0	0	0	0
Cc1cc(C(=O)O)ccc1N=Cc1c(O)ccc2ccccc12	0	0	0	0	0	0
O=C(CNc1ccc2ccccc2c1)N/N=C/c1ccc(C(=O)O)cc1	0	0	0	0	0	0
Cn1c(N)c(C(=O)CSc2nc(C3CC3)n(-c3ccccc3)n2)c(=O)[nH]c1=O	-	-	0	-	0	-
c1ccc(-c2nc3ccccn3c2NC2CCCC2)nc1	0	0	-	75	0	0
Fc1ccc(Sc2ccccc2CNC2=NCCN2)cc1	0	63	0	0	0	0
Cc1ccc(-c2c[n+]3c(n2-c2ccccc2)CCC3)cc1	0	55	100	0	0	0
CN1CCN(c2ccc(S(=O)(=O)N3CCCCC3)cc2NC(=O)c2ccc(C#N)cc2)CC1	0	56	0	0	0	0
CC(=O)Nc1ccc(NC(=O)c2cc([N+](=O)[O-])cc([N+](=O)[O-])c2)cc1	0	55	0	0	0	0
CCC(C)NC(=O)Cc1ccc(-c2ccccc2)cc1 (configuration not stated)	0	62	0	0	0	0
CCCCCCCCCCOC(=O)C[N+](C)(C)C/C=C(/C)Cl	0	0	113	0	0	0
COc1ccc(NS(=O)(=O)c2cccc(NC(=O)CCC(=O)c3ccc(Cl)cc3)c2)cc1	0	0	0	51	0	0
N#C/C(=C\c1cccs1)C(=O)c1ccccc1Cl	0	0	0	0	0	0
CCC(CNc1cc(OC)cc2cccnc12)NC1CCCCC1 (configuration not stated)	0	0	101	0	-	0
O=C1[C@H](Oc2ccccc2)[C@@H](c2ccncc2)N1c1ccncc1	-	-	-	-	0	-
Cc1ccc(Nc2nc3nonc3[nH]c2=O)cc1C	0	0	0	0	0	0
Oc1ccc(N=Nc2ccccc2)o1	0	0	0	0	0	0
O=C(O)c1ccc(-c2nc(-c3ccc(Cl)c(Cl)c3)cs2)cc1	-	0	0	57	0	89
CCCCn1nc(C(=O)Nc2cc(C(F)(F)F)ccc2N2CCOCC2)ccc1=O	0	-	0	-	0	-
O=[N+]([O-])c1ccc(S(=O)(=O)Nc2ccc(-c3csc(-c4ccccc4)n3)cc2)cc1	100	66	0	66	0	0
Cc1ccc(NC(=O)Cn2nc(C)c(S(=O)(=O)N(C)C)c2C)cc1C	0	0	0	0	0	0
COC(=O)C1N[C@@H]([C@@H](NC(=O)COc2ccccc2)C(=O)NCc2ccccc2)SC1(C)C (some centres not stated)	0	0	0	0	0	0
COc1cccc(CNC(=O)C2CCC(=O)N(CC3CCCCC3)C2)c1OC (configuration not stated)	-	0	0	0	0	0
